According to ChEMBL document CHEMBL4177755, “Combating Drug-Resistant Fungi with Novel Imperfectly Amphipathic Palindromic Peptides” (J Med Chem, 2018):

Key:
[1] = Cytotoxicity against mouse RAW264.7 cells assessed as cell viability at 2 to 64 uM after 24 hrs by MTT assay relative to control; format: cell-based; details: read-out: Activity
In short: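 MTT viability assay. RAW264.7 or HEK293T cells at (1.0−2.0) × 10^5 per well were exposed to a peptide concentration series for 24 h at 37 °C in 5% CO2. MTT was then added at 0.5 mg/mL final for 4 h; formazan was dissolved in DMSO and read at 570 nm. Results average three independent trials.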

Escherichia coli [2] = experiment: Antibacterial activity against Escherichia coli ATCC 25922 after 24 hrs; format: functional; details: ATCC 25922, 24 h
In short: (§1)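 Broth microdilution. Mid-log bacteria in MHB at a final (0.5−1) × 10^5 CFU/mL were mixed with equal volumes of peptide serially diluted in 0.2% BSA. Plates were incubated 24 h at 37 °C and read at A492. MIC is the lowest concentration inhibiting 95% of growth. Each test was repeated at least 3 times.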

[3] = Antibacterial activity against Salmonella pullorum ATCC 7913 after 24 hrs; format: functional, Salmonella enterica subsp. enterica serovar Pullorum; details: Salmonella enterica, ATCC 7913, 24 h; in short: as §1
Staphylococcus aureus [4] = experiment: Antibacterial activity against methicillin-resistant Staphylococcus aureus ATCC 4330 after 24 hrs; format: functional; details: ATCC 4330, 24 h
In short: (§2)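 Modified NCCLS broth microdilution. Mid-log bacteria at (0.5−1) × 10^5 CFU/mL in MHB were mixed 1:1 with peptide serially diluted in 0.2% BSA and incubated 24 h at 37 °C. Absorbance was read at 492 nm; MIC is the lowest concentration inhibiting 95% of growth. At least 3 repeats.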

[5] = system: Staphylococcus epidermidis; experiment: Antibacterial activity against Staphylococcus epidermidis ATCC 12228 after 24 hrs; format: functional; details: ATCC 12228, 24 h; in short: as §1
Staphylococcus aureus [6] = experiment: Antibacterial activity against Staphylococcus aureus ATCC 25923 after 24 hrs; format: functional; details: ATCC 25923, 24 h; in short: as §2
Staphylococcus aureus [7] = experiment: Bactericidal activity against methicillin-resistant Staphylococcus aureus ATCC 4330; format: functional; details: read-out: MBC99.9
In short: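 Bacteria at (0.5−1) × 10^5 CFU/mL in MHB were exposed to serially diluted peptide (0.2% BSA) for 24 h at 37 °C, then 50 μL aliquots were plated on agar overnight. MBC is the lowest concentration killing >99.9% of cells. At least 3 repeats.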

Staphylococcus aureus [8] = experiment: Bactericidal activity against Staphylococcus aureus ATCC 25923; format: functional; details: read-out: MBC99.9
In short: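 Wells from the 24 h, 37 °C MHB microdilution plates (bacteria at a final (0.5−1) × 10^5 CFU/mL; peptide diluted in 0.2% BSA) were plated on agar and incubated overnight. MBC is the lowest concentration killing >99.9% of cells. Each test was reproduced at least 3 times.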

Candida albicans [9] = experiment: Antifungal activity against Candida albicans cgmcc 2.2086 after 48 hrs by broth microdilution method; format: functional; details: cgmcc 2.2086, 48 h
In short: (§3)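 Modified CLSI M27-A2 broth microdilution. Yeast at (0.5−1) × 10^3 CFU/mL in MOPS-buffered RPMI 1640 was mixed 1:1 with peptide serially diluted in 0.2% BSA and incubated 48 h at 28 °C. Absorbance was read at 492 nm; MIC is the lowest concentration inhibiting 95% of growth. Triplicate, three biological replicates.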

Candida albicans [10] = experiment: Antifungal activity against Candida albicans SP3931 after 48 hrs by broth microdilution method; format: functional; details: SP3931, 48 h; in short: as §3
Candida albicans [11] = experiment: Antifungal activity against Candida albicans SP3903 after 48 hrs by broth microdilution method; format: functional; details: SP3903, 48 h; in short: as §3
Candida albicans [12] = experiment: Antifungal activity against Candida albicans SP3876 after 48 hrs by broth microdilution method; format: functional; details: SP3876, 48 h; in short: as §3
Candida albicans [13] = experiment: Antifungal activity against Candida albicans isolated from alveolar fluid after 48 hrs by broth microdilution method; format: functional; in short: as §3
Candida albicans [14] = experiment: Antifungal activity against fluconazole-resistant Candida albicans 56452 after 48 hrs by broth microdilution method; format: functional; details: Candida albicans, 56452, 48 h; in short: as §3
Candida albicans [15] = experiment: Antifungal activity against fluconazole-resistant Candida albicans 17546 after 48 hrs by broth microdilution method; format: functional; details: Candida albicans, 17546, 48 h; in short: as §3
Candida tropicalis [16] = experiment: Antifungal activity against Candida tropicalis cgmcc 2.1975 after 48 hrs by broth microdilution method; format: functional; details: cgmcc 2.1975, 48 h
In short: (§4)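 Modified CLSI M27-A2 broth microdilution. Yeast were suspended in MOPS-buffered RPMI 1640 at a final (0.5−1) × 10^3 CFU/mL and mixed 1:1 with peptide serially diluted in 0.2% BSA. Plates were incubated 48 h at 28 °C and read at A492. MIC is the lowest concentration giving 95% inhibition. Run in triplicate with three biological replicates.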

Pichia kudriavzevii [17] = experiment: Antifungal activity against Candida krusei cgmcc 2.1857 after 48 hrs by broth microdilution method; format: functional; details: cgmcc 2.1857, 48 h; in short: as §4
Candida albicans [18] = experiment: Fungicidal activity against Candida albicans cgmcc 2.2086 after 96 hrs; format: functional; details: cgmcc 2.2086, 96 h, read-out: MFC99.9
In short: (§5)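 After the 48 h, 28 °C broth microdilution in MOPS-buffered RPMI 1640 (inoculum (0.5−1) × 10^3 CFU/mL), 50 μL from each well was plated on YM agar for a further 48 h at 28 °C. MFC is the lowest concentration killing at least 99.9% of cells. Triplicate, three biological replicates.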

Candida albicans [19] = experiment: Fungicidal activity against Candida albicans SP3931 after 96 hrs; format: functional; details: SP3931, 96 h, read-out: MFC99.9; in short: as §5
Candida albicans [20] = experiment: Fungicidal activity against Candida albicans isolated from alveolar fluid after 96 hrs; format: functional; details: read-out: MFC99.9; in short: as §5
Candida albicans [21] = experiment: Fungicidal activity against fluconazole-resistant Candida albicans 56452 after 96 hrs; format: functional; details: Candida albicans, 56452, 96 h; read-out: MFC99.9; in short: as §5
Candida albicans [22] = experiment: Fungicidal activity against Candida albicans 14936 after 96 hrs; format: functional; details: Candida albicans, 14936, 96 h; read-out: MFC99.9; in short: as §5
Candida tropicalis [23] = experiment: Fungicidal activity against Candida tropicalis cgmcc 2.1975 after 96 hrs; format: functional; details: cgmcc 2.1975, 96 h, read-out: MFC99.9
In short: (§6)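 Wells from the 48 h, 28 °C RPMI 1640/MOPS microdilution plates were plated on YM agar and incubated a further 48 h at 28 °C. MFC is the lowest concentration killing at least 99.9% of cells. Run in triplicate with three biological replicates.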

Pichia kudriavzevii [24] = experiment: Fungicidal activity against Candida krusei cgmcc 2.1857 after 96 hrs; format: functional; details: cgmcc 2.1857, 96 h, read-out: MFC99.9; in short: as §6
Escherichia coli [25] = experiment: Antibacterial activity against Escherichia coli ATCC 25922 after 18 hrs in presence of KCl by broth dilution method; format: functional; details: ATCC 25922, 18 h
Escherichia coli [26] = experiment: Antibacterial activity against Escherichia coli ATCC 25922 after 18 hrs in presence of NH4Cl by broth dilution method; format: functional; details: ATCC 25922, 18 h
Escherichia coli [27] = experiment: Antibacterial activity against Escherichia coli ATCC 25922 after 18 hrs in presence of MgCl2 by broth dilution method; format: functional; details: ATCC 25922, 18 h
Escherichia coli [28] = experiment: Antibacterial activity against Escherichia coli ATCC 25922 after 18 hrs in presence of ZnCl2 by broth dilution method; format: functional; details: ATCC 25922, 18 h
Candida albicans [29] = experiment: Antifungal activity against Candida albicans cgmcc 2.2086 in presence of MgCl2 by broth dilution method; format: functional
Candida albicans [30] = experiment: Antifungal activity against Candida albicans 58288 after 48 hrs by broth microdilution method; format: functional; details: Candida albicans, 58288, 48 h; in short: as §3

Row | Substance | viability at 24 h, up to 64 µM [1] | MIC95 (Escherichia coli [2]) | MIC95 [3] | MIC95 (Staphylococcus aureus [4]) | MIC95 [5] | MIC95 (Staphylococcus aureus [6]) | MBC (Staphylococcus aureus [7]) | MBC (Staphylococcus aureus [8]) | MIC95 (Candida albicans [9]) | MIC95 (Candida albicans [10]) | MIC95 (Candida albicans [11]) | MIC95 (Candida albicans [12]) | MIC95 (Candida albicans [13]) | MIC95 (Candida albicans [14]) | MIC95 (Candida albicans [15]) | MIC95 (Candida tropicalis [16]) | MIC95 (Pichia kudriavzevii [17]) | MFC (Candida albicans [18]) | MFC (Candida albicans [19]) | MFC (Candida albicans [20]) | also measured
1 | H-IIRRIRRII-NH2 | 70 to 80% | 32 µM | 32 µM | 64 µM | 64 µM | > 64 µM | > 64 µM | > 64 µM | 64 µM | > 64 µM | > 64 µM | > 64 µM | 64 µM | 64 µM | > 64 µM | 4 µM | 16 µM | 64 µM | > 64 µM | > 64 µM | MFC (Candida albicans [21]): 64 µM; MFC (Candida albicans [22]): > 64 µM; MFC (Candida tropicalis [23]): 8 µM; MFC (Pichia kudriavzevii [24]): 16 µM; MIC (Escherichia coli [25]): 32 µM; MIC (Escherichia coli [26]): 32 µM; MIC (Escherichia coli [27]): 32 µM; MIC (Escherichia coli [28]): 32 µM; MIC (Candida albicans [29]): 64 µM; MIC95 (Candida albicans [30]): > 64 µM
2 | H-LLRRLRRLL-NH2 | 70 to 80% | 16 µM | 32 µM | 8 µM | 16 µM | 16 µM | 16 µM | 32 µM | 32 µM | 32 µM | 16 µM | 32 µM | 64 µM | 32 µM | 64 µM | 4 µM | 8 µM | 64 µM | 32 µM | > 64 µM | MFC (Candida albicans [21]): 32 µM; MFC (Candida albicans [22]): > 64 µM; MFC (Candida tropicalis [23]): 8 µM; MFC (Pichia kudriavzevii [24]): 8 µM; MIC (Escherichia coli [25]): 16 µM; MIC (Escherichia coli [26]): 16 µM; MIC (Escherichia coli [27]): 16 µM; MIC (Escherichia coli [28]): 16 µM; MIC (Candida albicans [29]): 64 µM; MIC95 (Candida albicans [30]): 64 µM
3 | H-RFFRRFRRFFR-NH2 | 70 to 80% | 8 µM | 4 µM | 4 µM | 4 µM | 4 µM | 8 µM | 8 µM | 8 µM | 8 µM | 4 µM | 8 µM | 8 µM | 8 µM | 4 µM | 2 µM | 2 µM | 16 µM | 16 µM | 16 µM | MFC (Candida albicans [21]): 8 µM; MFC (Candida albicans [22]): 16 µM; MFC (Candida tropicalis [23]): 4 µM; MFC (Pichia kudriavzevii [24]): 4 µM; MIC (Escherichia coli [25]): 8 µM; MIC (Escherichia coli [26]): 4 µM; MIC (Escherichia coli [27]): 2 µM; MIC (Escherichia coli [28]): 8 µM; MIC (Candida albicans [29]): 8 µM; MIC95 (Candida albicans [30]): 4 µM
4 | H-RFRFFFRFR-NH2 | 70 to 80% | 4 µM | 2 µM | 4 µM | 4 µM | 4 µM | 4 µM | 8 µM | 8 µM | 8 µM | 4 µM | 8 µM | 8 µM | 4 µM | 4 µM | 2 µM | 4 µM | 16 µM | 16 µM | 16 µM | MFC (Candida albicans [21]): 4 µM; MFC (Candida albicans [22]): 8 µM; MFC (Candida tropicalis [23]): 4 µM; MFC (Pichia kudriavzevii [24]): 4 µM; MIC (Escherichia coli [25]): 4 µM; MIC (Escherichia coli [26]): 4 µM; MIC (Escherichia coli [27]): 2 µM; MIC (Escherichia coli [28]): 4 µM; MIC (Candida albicans [29]): 16 µM; MIC95 (Candida albicans [30]): 8 µM
5 | H-RIIRRIRRIIR-NH2 | 70 to 80% | 16 µM | 16 µM | 16 µM | 16 µM | 32 µM | 16 µM | 64 µM | 16 µM | 16 µM | 4 µM | 8 µM | 16 µM | 8 µM | 16 µM | 1 µM | 4 µM | 64 µM | 32 µM | 32 µM | MFC (Candida albicans [21]): 8 µM; MFC (Candida albicans [22]): 8 µM; MFC (Candida tropicalis [23]): 2 µM; MFC (Pichia kudriavzevii [24]): 8 µM; MIC (Escherichia coli [25]): 16 µM; MIC (Escherichia coli [26]): 16 µM; MIC (Escherichia coli [27]): 16 µM; MIC (Escherichia coli [28]): 16 µM; MIC (Candida albicans [29]): 32 µM; MIC95 (Candida albicans [30]): 8 µM
